Only some compounds are listed: those with a hit (about 1.9% of all), similar ones and a draw of the others.
DNA FID counter: displaces DNA intercalator in HCV helicase counter-screen; inhibition, % at 7.9 µM; 0.17% of 290,000 active; DNA fluorescent intercalator displacement, fluorescence; in the data active = inhibition above about 37%;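 also: 0% = vehicle and 100% = reference compound; higher means more ethidium bromide displaced from hairpin DNA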
HCV NS3 hel inh: blocks Hepatitis C virus NS3 helicase unwinding | inhibition, % at 10.9 µM | 0.56% of 290,000 active | AID 1800 | NS3 helicase DNA unwinding, Cy5 molecular beacon fluorescence;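 active = inhibition above the mean of all tested compounds plus 3 SD, set per campaign, cut at about 35% in these data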;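 also: 0% = DMSO wells and 100% = thioflavine S control wells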
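Assay system: hepatitis C virus NS3 helicase domain fragment enzyme. Also added: annealed dual-labelled DNA beacon duplex, ATP-started. Timing: 1 h reaction at 25 °C, ATP-initiated. Technique: Cy5 fluorescence at 0 and 60 min, beacon hairpin quenching. Evaluation: % inhibition of unwinding. Replication: one well per compound.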
VIM-2 inh: inhibitors of Pseudomonas aeruginosa VIM-2 metallo-beta-lactamase; purified VIM-2, nitrocefin hydrolysis, epi-absorbance fluorescence; inhibition, % at 5.6 µM; 0.89% of 290,000 active; AID 1527;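 active = inhibition above the mean of all tested compounds plus 3 SD, cutoff set per screening run, cut at about 7.5% in these data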;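 also: red hydrolysis product quenches plate fluorescence so inhibitors raise well fluorescence; 0% = enzyme with DMSO and 100% = DMSO without enzyme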
IMP-1 inh-1: blocks Pseudomonas aeruginosa IMP-1 metallo-beta-lactamase; purified IMP-1, nitrocefin hydrolysis, epi-absorbance fluorescence; 0.45% of 290,000 active; inhibition, % at 5.6 µM;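 active = inhibition above the mean plus 3 SD of all compounds in the same screening run, cut at about 4.5% in these data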;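 also: 0% = IMP-1 with DMSO and 100% = DMSO wells lacking enzyme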
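system = purified recombinant IMP-1 beta-lactamase | amount = 0.2 nM IMP-1, as dispensed | medium = HEPES buffer pH 7.1 with ZnSO4 and Brij 35 | times = 25 °C, 15 min preincubation, 25 min reaction | detection = plate fluorescence quenching by hydrolysis product, ex 480/em 530 nm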
IMP-1 inh-2: blocks IMP-1 metallo-beta-lactamase in VIM-2 selectivity screen. shares compounds with VIM-2 inh. purified IMP-1, nitrocefin hydrolysis, epi-absorbance fluorescence. inhibition, % at 5.6 µM. 1,300 tested, under 10 active. AID 1856; call rule not given here;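 also: 0% = enzyme with vehicle and 100% = vehicle without enzyme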
VIM-2 FRET ctr: inhibits VIM-2 in FRET assay to exclude epi-absorbance artifacts; AID 1857; inhibition, % at 5.6 µM; purified VIM-2, CCF2 FRET substrate hydrolysis; 23% of 1,300 active; shares compounds with VIM-2 inh;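 active = inhibition above the mean of all tested compounds plus 3 SD, cut at about 19% in these data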;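 also: 0% = VIM-2 plus DMSO and 100% = no enzyme wells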
TEM-1 inh: blocks E. coli TEM-1 beta-lactamase in VIM-2 selectivity screen; shares compounds with VIM-2 inh; Purified TEM-1, nitrocefin hydrolysis, epi-absorbance fluorescence; inhibition, % at 5.6 µM; 3% of 1,300 active; AID 1866;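 active = inhibition above that campaign's mean inhibition plus 3 SD, cut at about 0.46% in these data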;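 also: 0% = TEM-1 with DMSO and 100% = TEM-1 with 100 µM potassium clavulanate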
Target sequence (P62593 whole entry, looked up): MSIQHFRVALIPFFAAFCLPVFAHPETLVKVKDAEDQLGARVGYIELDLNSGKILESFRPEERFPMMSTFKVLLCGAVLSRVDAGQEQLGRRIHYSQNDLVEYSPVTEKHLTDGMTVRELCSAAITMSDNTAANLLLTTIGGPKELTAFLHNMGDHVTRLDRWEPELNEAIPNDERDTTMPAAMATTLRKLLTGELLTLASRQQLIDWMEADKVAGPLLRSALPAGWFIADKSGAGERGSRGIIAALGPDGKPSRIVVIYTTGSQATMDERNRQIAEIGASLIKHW
VIM-2 inh conf: confirmation of P. aeruginosa VIM-2 metallo-beta-lactamase inhibitors. shares compounds with VIM-2 inh. AID 2187. inhibition, % at 5.6 µM. 96% of 1,300 active. purified VIM-2, nitrocefin hydrolysis, epi-absorbance;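 active = inhibition of the VIM-2 beta-lactamase enzyme above about 11% from the earlier first-round screen, limit read from the data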;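 also: 0% = VIM-2 with DMSO and 100% = buffer wells without enzyme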
Numbers without * were called inactive; . = not tested or not shown.

SMILES	DNA FID counter	HCV NS3 hel inh	VIM-2 inh	IMP-1 inh-1	IMP-1 inh-2	VIM-2 FRET ctr	TEM-1 inh	VIM-2 inh conf
CCN(CC)CCNC(=O)c1ccc(NC(=O)c2ccc(COc3ccccc3)cc2)cc1	38.2*	-38.5	-1.6	-0.3	.	.	.	.
CCCN1CCN(CCCNC(=O)c2cc3c(=O)n(C)c4ccccc4c3n2C)CC1	14.2	8.4	15.7*	-4.7	-2.5	4.0	-5.1	30.4*
COc1cc(CNCc2ccccn2)ccc1OCc1ccc(Cl)cc1Cl	28.0	-87.3	4.0	-1.8	.	.	.	.
Cc1c(OCC(=O)N2CCC(C(N)=O)CC2)ccc2c1oc(=O)c1ccccc12	-27.1	-16.5	23.1*	-3.8	-3.6	-0.7	-12.4	31.5*
O=C(O)c1cc([N+](=O)[O-])ccc1Nc1ccccc1	-7.0	14.0	5.9	-0.7	.	.	.	.
CC(C)(C)c1ccc(Cn2c(=O)cnc3ccccc32)cc1	-33.9	-5.3	-2.9	-4.5	.	.	.	.
C/C(=N\NC(=S)NC(C)C)c1ccc(-n2ccnc2)cc1	-7.2	6.3	77.3*	-1.5	-1.7	-11.5	-7.4	86.4*
COc1ccc(N2CCN(CNC(=O)c3ccccc3)CC2)cc1	-7.7	9.0	-0.8	0.1	.	.	.	.
CCN1CCN(C(=O)CSc2nc3c(c(=O)n(C)c(=O)n3C)n2C)CC1	-2.8	-8.3	75.7*	-1.3	-2.2	2.1	-3.7	84.9*
CCCSC1=C(C#N)C(c2ccc(Cl)cc2Cl)CC(=O)N1 (configuration not stated)	-3.5	0.0	-2.2	-5.3	.	.	.	.
Nc1nc(=S)c2ncn(C3OC(CO)C(O)C3O)c2[nH]1 (configuration not stated)	0.3	16.0	21.6*	0.4	-1.1	31.0*	-6.2	26.0*
COc1ccc(-c2nn3c(-c4ccco4)nnc3s2)cc1OC	-33.5	21.4	53.8*	0.0	-3.7	-8.9	-11.8	56.1*
Oc1ccc(-c2c(C3=CCCCC3)sc3ccccc23)cc1	-1.1	10.2	0.0	5.1*	.	.	.	.
O=C(CN1CCN(c2ccccn2)CC1)Nc1cccc(Br)c1	-8.9	-37.2	1.4	2.0	.	.	.	.
Cc1ccccc1C(=O)N1CCN(CCNC(=O)C(=O)Nc2ccc(Br)cc2)CC1	-31.6	-8.8	0.4	-0.6	.	.	.	.
CC(C)N(CCNCC(O)COc1ccc(C(C)(C)c2ccccc2)cc1)C(C)C (configuration not stated)	41.9*	-59.5	-2.9	-1.8	.	.	.	.
COCCNC(=O)c1cc2nc(-c3ccccc3)cc(C)n2n1	-4.1	3.3	-0.9	-3.2	.	.	.	.
COc1cc(/C=N/N(CCO)C2=NS(=O)(=O)c3ccccc32)cc(OC)c1OC	-30.4	-11.4	12.2*	-4.9	-2.8	-3.6	-6.2	21.4*
Cc1cc(C)cc(OCC(=O)OC/C(O)=C(\C#N)c2nc3ccccc3[nH]2)c1	-5.4	15.6	13.9*	1.2	-2.8	-8.4	-4.1	5.3
CC(=O)Nc1ccc(S(=O)(=O)N2CCN(C(=O)c3ncoc3-c3ccccc3)CC2)cc1	-8.3	2.7	-3.5	-0.6	.	.	.	.
O=C(O)c1cccc2cc(-c3ccccc3)oc(=O)c12	1.2	6.0	4.7	4.8*	.	.	.	.
Cc1ccc2occ(/C=N/NC(N)=S)c(=O)c2c1	-0.4	12.6	-3.9	-1.5	.	.	.	.
CCC(=O)Nc1cc(C(=O)OCC(=O)c2ccccc2)ccc1C	-10.1	-1.0	-1.7	1.0	.	.	.	.
CCCSc1nc2sc3c(c2c(=O)[nH]1)CCN(Cc1ccccc1)C3	-11.6	17.0	-2.7	0.8	.	.	.	.
N#CC1=C(N)Oc2n[nH]c(-c3cccs3)c2C1c1cccs1 (configuration not stated)	-11.7	21.9	8.2*	3.2	.	.	.	.
SMILES	DNA FID counter	HCV NS3 hel inh	VIM-2 inh	IMP-1 inh-1	IMP-1 inh-2	VIM-2 FRET ctr	TEM-1 inh	VIM-2 inh conf
COCCNC(=S)N/N=C(\C)c1ccc(-n2ccnc2)cc1	-6.5	-4.9	67.2*	-2.4	1.1	1.5	0.4*	81.7*
CCc1ccc(/C=N/Nc2ncnc3nc[nH]c23)cc1	-10.9	-4.0	15.1*	-3.1	-2.8	-14.6	-1.1	42.8*
Cn1c(=O)c2c(nc(N/N=C/c3ccc(OC(=O)c4ccco4)cc3)n2Cc2ccccc2)n(C)c1=O	-2.2	1.2	-1.9	-1.0	.	.	.	.
Cn1c(C(=O)N2CCN(C3CCCCC3)CC2)cc2c(=O)n(C)c3ccccc3c21	-1.9	-2.5	2.7	-2.4	.	.	.	.
COCCNc1cc(C)c(C#N)c2nc3ccccc3n12	-3.3	2.0	26.2*	-0.4	-2.9	-9.5	-6.3	39.5*
Cn1c(=O)c2c(ncn2CC(=O)N2CCN(S(=O)(=O)c3ccccc3)CC2)n(C)c1=O	-8.0	3.5	-2.0	-1.3	.	.	.	.
CC(C)(C)C(=O)Nc1ccc(-c2nnc3n2CCCCC3)cc1	-14.8	2.2	0.1	0.6	.	.	.	.
Cc1nc(-c2ccccn2)nc(SCC(=O)c2ccccc2)c1Cl	-19.4	14.7	53.6*	-2.2	-4.1	-24.8	-5.9	72.3*
CCOP(=O)(O)c1ccccc1OCCOc1ccccc1P(=O)(O)OCC	-0.8	2.1	-2.7	-1.8	.	.	.	.
Cc1cc(=O)n2c3ccccc3n(CC(O)CN3CCN(Cc4ccccc4)CC3)c2c1C#N (configuration not stated)	5.8	-5.7	14.4*	-3.5	-3.0	2.2	-12.7	32.8*
Cc1nn(CC(=O)NCCCN2CCC(N3CCCCC3)CC2)c(=O)c2cc(-c3ccccc3)nn12	38.4*	-37.4	22.3*	-2.5	-4.3	-1.0	-5.7	36.5*
O=[N+]([O-])c1cnc2ccccc2c1	-1.1	-4.1	-0.8	-3.7	.	.	.	.
Cc1ccccc1OCCC(=O)NCCc1ccc(S(N)(=O)=O)cc1	-4.4	1.0	-4.9	-2.8	.	.	.	.
COc1ccc(CN2CCN(CCSc3ccc(C)cc3)CC2)c(OC)c1OC	11.4	-19.2	-1.5	1.5	.	.	.	.
CCCc1cc(=O)oc2c(C)c(OCC(=O)NCCN3CCOCC3)ccc12	-7.5	-6.5	2.7	0.2	.	.	.	.
Cc1cccc(C(=O)c2ccccc2C(=O)O)c1O	-9.4	10.7	21.7*	-0.5	-3.1	30.0*	-5.8	16.7*
CCCCC(=O)NC(=S)Nc1ccccc1C(=O)Nc1ccccc1	-2.4	0.9	0.3	12.6*	.	.	.	.
CCOC(=O)CSc1nc(-c2ccccn2)ncc1OC	-8.0	10.9	17.4*	-5.4	-3.6	-25.1	-3.7	24.7*
Fc1ccccc1-c1n[nH]c(=S)n1CC1CCCO1 (configuration not stated)	-0.4	0.7	35.2*	-2.5	-3.5	60.6*	-5.8	44.3*
Nc1nc(NCCCN2CCOCC2)nc(Nc2ccc(Cl)cc2)c1[N+](=O)[O-]	11.6	-98.7	6.9	-2.6	.	.	.	.
